# Only some compounds are listed: those with a hit (about 3.8% of all), similar ones and a draw of the others.
# FN deposit inh: inhibitors of fibronectin matrix deposition, primary screen, AH1F cells, Alexa488-fibronectin fluorescence, plate reader. AH1F fibroblasts, overnight. inhibition, % at 12.6 µM. 0.086% of 350,000 active. AID 743247, 2014;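 active means mean inhibition across replicates of 30% or more, regardless of how many single replicates reach that level; inconclusive means mean under 30% yet at least half of replicates reach 30%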;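 further: positive control wells lacked labelled fibronectin entirely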
#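 Test system: AH1F fibroblast monolayer depositing Alexa488-labelled fibronectin into matrix. Input: 10000 cells per well. Technique: fluorescence, ex 485 nm, em 525 nm. Buffer or medium: DMEM plus 2% serum, read in PBS. Timing: 1 h cell adhesion before compound, then overnight fibronectin incubation. Compound: single dose, pinned. Read-out basis: inhibition from reduced deposited-fibronectin fluorescence.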
# SIRT5 inh: SIRT5 desuccinylase inhibitors, primary screen, biochemical, fluorescence imaging, single point, set 5; NAD-dependent protein deacylase sirtuin-5, mitochondrial (Homo sapiens), Q9NXA8; Purified SirT5, succinyl-peptide AMC, trypsin-coupled fluorescence; inhibition, % at 15 µM; 1.1% of 330,000 active; AID 652115, 2013; in the data active means inhibition above about 15%; inconclusive means no clear call, values can overlap the other calls
# Target sequence (Q9NXA8 whole entry, looked up): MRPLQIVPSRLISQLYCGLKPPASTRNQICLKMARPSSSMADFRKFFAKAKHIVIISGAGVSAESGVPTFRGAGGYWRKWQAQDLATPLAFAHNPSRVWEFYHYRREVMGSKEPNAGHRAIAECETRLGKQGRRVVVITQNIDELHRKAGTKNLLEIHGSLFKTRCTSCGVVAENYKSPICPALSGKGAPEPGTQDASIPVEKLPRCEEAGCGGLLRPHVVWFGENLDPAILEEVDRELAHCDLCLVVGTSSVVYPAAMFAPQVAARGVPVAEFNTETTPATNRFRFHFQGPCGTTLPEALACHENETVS
# XiGFP reactiv: activators of inactive X chromosome reactivation, primary screen, imaging, XiGFP fibroblasts, GFP high-content imaging, set 2 | activation, % at 7.58 µM | AID 743238, 2013 | 0.055% of 360,000 active | XiGFP mouse fibroblasts, % GFP-positive cells imaging, 3 d; cells co-treated with 5-aza-dC sensitizer; scaled so ellipticine positive control = 100%;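 active means mean normalized replicate activation at least 10% and every replicate at or above 10%; inconclusive means only one of the two criteria met; inactive means mean below 10% and not all replicates reach 10%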;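 further: 0% = median of on-plate neutral control wells and 100% = ellipticine 6 µM median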
#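 Material: SV40-immortalized XiGFP fibroblast cells, line 68-5-11 | Buffer or medium: DMEM containing 5-aza-dC | Dosing: One concentration, pinned | Times: 3 d treatment, 15 min room-temperature fixation | Controls: Ellipticine 6 µM positive control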
# DENV2 CPE: inhibitors of DENV2 cytopathic effect, primary screen, cell-based, plate reader, single concentration. CPE inhibition, % at 9.99 µM. 1.7% of 350,000 active. DENV2-infected cells, cytopathic effect rescue; in the data active means CPE inhibition above about 20%, passing the limit was not always enough; inconclusive means no clear call, values can overlap the other calls; tested in BHK-21 cells;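 further: 0% = median of neutral control wells and 100% = median of positive control wells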
# FGF22 binding: binders of human FGF22 protein, primary screen, FGF22 synaptogenesis inhibitor project, biophysical, thermal shift, single point; recombinant FGF22 thermal shift, SYPRO orange fluorescence; percent of sucrose octasulfate shift, DMSO zero; activity (Tm shift, normalised), % at 9.99 µM; Fibroblast growth factor 22 (Homo sapiens), Q9HCT0; 1.5% of 340,000 active;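 active means mean Tm shift, scaled 0 neutral to 100 positive control, at about 1.3% or above, every replicate too, limit read from the data; inconclusive means no clear call, values can overlap the other calls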
# Target sequence (Q9HCT0 whole entry, looked up): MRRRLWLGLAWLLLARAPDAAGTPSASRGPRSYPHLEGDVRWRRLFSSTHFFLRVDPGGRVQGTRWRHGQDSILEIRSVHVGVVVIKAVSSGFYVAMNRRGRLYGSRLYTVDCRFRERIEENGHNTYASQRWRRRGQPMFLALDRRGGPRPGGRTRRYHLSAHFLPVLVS
# ARNT-TACC3 inh: disruptors of ARNT/TACC3 protein interaction, primary screen, biochemical, AlphaScreen, single concentration; AlphaScreen His-ARNT PAS-B/GST-TACC3 binding, luminescence; TACC3 fragment carries E629A point mutation; inhibition, % at 9.99 µM; 0.66% of 390,000 active; AID 623870, 2012;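 active means mean inhibition of replicates at least 50% and at least half of replicates each reaching 50%; inconclusive means half or more replicates reach 50% but mean below 50%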;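 further: 0% = complete ARNT plus TACC3 wells and 100% = ARNT alone without TACC3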
# Active calls of the source: *; ? = inconclusive; . = not tested or not shown; ! = not confirmed by another sample.
SMILES,FN deposit inh,SIRT5 inh,XiGFP reactiv,DENV2 CPE,FGF22 binding,ARNT-TACC3 inh
Cc1cc(C)c(C(=O)NC2CCCc3c2cnn3-c2ccc(C)c(C)c2)c(=O)[nH]1 (stereo not given),2,-3,0,106*,0,29
COc1ccc2c3c(n(C)c2c1)[C@@H](CO)N(Cc1ccncc1)CC31CCN(C(=O)C2CC2)CC1,.,.,0,.,.,.
COc1ccc(C(C)C)cc1S(=O)(=O)NCC1CCCO1 (stereo not given),0,15*,0,0,0,1
O=C(NCC1CC1)[C@@H]1[C@@H](CO)[C@@H]2Cn3c(ccc(-c4cccc(F)c4)c3=O)[C@@H]2N1CC1CCOCC1,.,0,0,-6,0,-2
COc1ccccc1NC(=O)N1CC(=O)N2[C@@H](CO)[C@H](c3ccc(C#Cc4ccc(F)cc4)cc3)[C@@H]2C1,.,2,0,33*,.,.
C[C@H](CO)N1C[C@H](C)[C@H](CN(C)S(=O)(=O)c2ccc(Cl)cc2)Oc2c(NC(=O)c3cnccn3)cccc2C1=O,11,.,-1,.,.,.
CO[C@H]1CN(C)C(=O)c2cc(NS(=O)(=O)c3cccc(F)c3)ccc2OC[C@H](C)N(Cc2cc(F)ccc2F)C[C@H]1C,.,0,0,-5,-1,2
N#Cc1ccc(-c2ccc([C@H]3[C@@H](CO)N4C(=O)CNC[C@H]34)cc2)cc1,3,0,0,-1,0,.
CCS(=O)(=O)N1CCCCN2[C@H](C1)[C@H](c1ccc(C#Cc3ccccn3)cc1)[C@@H]2CO,1,2,0,52*,0,9
C/C=C/c1ccc([C@H]2[C@@H](CO)N(C(=O)CC)[C@@H]2CN(C)C(=O)NC(C)C)cc1,-11,18*,0,?,.,.
C[C@@H]1CN([C@@H](C)CO)C(=O)c2c(c3ccccc3n2C)-c2ccccc2CO[C@H]1CN(C)Cc1cccc2c1OCCCO2,-15,7,0,21*,0,.
COc1ccc([C@@H]2[C@@H](C)N(c3ccccc3)c3ccccc3C(=O)N2Cc2ccccc2)cc1,-14,.,0,86*,44*,.
C[C@H](CO)N1C[C@H](C)[C@@H](CN(C)S(=O)(=O)c2cn(C)cn2)Oc2ccc(NC(=O)Cn3cnnn3)cc2C1=O,0,8,-1,-2,44*!,-2
C/C(=N\NC(=O)c1nnn(-c2nonc2N)c1-c1ccccc1)c1cccnc1,6,0,0,96*,0,1
C[C@H](O)C#Cc1ccc2c(c1)O[C@H](CN(C)C(=O)CN(C)C)[C@@H](C)CN([C@H](C)CO)S2(=O)=O,.,0,1,24*,0,3
[N-]=[N+]=NCc1ccccc1C[C@]1(C(N)=O)N=C(c2ccc(OCCCO)cc2)O[C@H]1c1ccccc1,.,3,.,25*,0,8
COc1ccc(S(=O)(=O)Nc2ccc3c(c2)C(=O)N([C@@H](C)CO)C[C@@H](C)[C@H](CN(C)C(=O)C2CCCCC2)OCCCC[C@@H](C)O3)cc1,.,2,0,-3,0,-7
COc1ccc(S(=O)(=O)N(C)C[C@@H]2OCCCC[C@H](C)Oc3ccc(NC(=O)c4ccccc4)cc3C(=O)N([C@H](C)CO)C[C@@H]2C)cc1,.,-2,0,44*,1,5
CC(C)OC(=O)N(C)C[C@H]1OCc2cnnn2CCCC(=O)N([C@@H](C)CO)C[C@@H]1C,-12,1,0,1,0,3
O=C(C[C@@H]1C=C[C@H](NC(=O)CN2CCOCC2)[C@H](CO)O1)NC1CCCCC1,-17,18*,0,0,0,-14
COc1cnn(-c2cccc(C)c2)c(=O)c1Cl,1,-2,0,-5,0,-2

# Bioassay records as filed in PubChem BioAssay.
